# Measurements from ChEMBL document CHEMBL3232728, “Synthesis, molecular docking and biological evaluation of metronidazole derivatives containing piperazine skeleton as potential antibacterial agents” (Bioorg Med Chem, 2014).
# Legend:
# Bacillus subtilis = assay: Antibacterial activity against Bacillus subtilis ATCC 530 after 24 hrs by two-fold serial dilution method; type: functional; conditions: ATCC 530, 24 h
# How it was run: (§1)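 Run in Mueller-Hinton medium, read by MTT method, with compounds tested in nutrient broth (NB) by two-fold serial dilution. Seeded broth containing microbial spores was prepared in NB from 24 h old cultures grown on nutrient agar.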
# Pseudomonas aeruginosa = assay: Antibacterial activity against Pseudomonas aeruginosa ATCC 27853 after 24 hrs by two-fold serial dilution method; type: functional; conditions: ATCC 27853, 24 h; how it was run: as §1
# Staphylococcus aureus = assay: Antibacterial activity against Staphylococcus aureus ATCC 25923 after 24 hrs by two-fold serial dilution method; type: functional; conditions: ATCC 25923, 24 h; how it was run: as §1
# [1] = Toxicity in RBC (unknown origin) assessed as hemolysis; type: cell-based; conditions: erythrocyte
# [2] = Inhibition of Staphylococcus aureus TyrRS compound preincubated for 10 mins by liquid scintillation counting in presence of L-ring-3,5-[3H]tyrosine
# Escherichia coli = assay: Antibacterial activity against Escherichia coli ATCC 25922 after 24 hrs by two-fold serial dilution method; type: functional; conditions: ATCC 25922, 24 h; how it was run: as §1
Compound,MIC (Bacillus subtilis) [µg/mL],MIC (Pseudomonas aeruginosa) [µg/mL],MIC (Staphylococcus aureus) [µg/mL],IC50 [2] [µM],MIC (Escherichia coli) [µg/mL],LC30 [1] [µg/mL]
COc1cccc(N2CCN(CCn3c([N+](=O)[O-])cnc3C)CC2)c1,0.805,> 50,0.656,7.65,> 50,> 10000
Cc1ncc([N+](=O)[O-])n1CCN1CCN(c2cccc(Cl)c2Cl)CC1,14.4,> 50,11.1,13.6,> 50,> 10000
Cc1ncc([N+](=O)[O-])n1CCN1CCN(c2cccc(Cl)c2)CC1,2.57,> 50,1.8,10.5,> 50,> 10000
Cc1ccc(N2CCN(CCn3c([N+](=O)[O-])cnc3C)CC2)c(C)c1,4.31,> 50,1.61,12.6,> 50,> 10000
Cc1ncc([N+](=O)[O-])n1CCN1CCN(c2ccc(Cl)c(Cl)c2)CC1,6.83,> 50,11.6,16.2,> 50,> 10000
Cc1ncc([N+](=O)[O-])n1CCN1CCN(C(c2ccccc2)c2ccc(Cl)cc2)CC1 (configuration not stated),0.185,> 50,0.593,1.72,> 50,> 10000
Cc1ncc([N+](=O)[O-])n1CCN1CCN(C(c2ccc(F)cc2)c2ccc(F)cc2)CC1,> 50,> 50,> 50,25.8,> 50,> 10000
O=C(N[C@H](CO)[C@H](O)c1ccc([N+](=O)[O-])cc1)C(Cl)Cl [CHLORAMPHENICOL],0.078,–,0.178,–,0.064,–
CC1(C)S[C@@H]2[C@H](NC(=O)Cc3ccccc3)C(=O)N2[C@H]1C(=O)O [PENICILLIN G],0.335,18.6,1.02,–,22.8,–

# Second part, led by results:
MIC (Bacillus subtilis) [µg/mL],MIC (Pseudomonas aeruginosa) [µg/mL],MIC (Staphylococcus aureus) [µg/mL],IC50 [2] [µM],MIC (Escherichia coli) [µg/mL],Compound,LC30 [1] [µg/mL]
1.55,> 50,> 50,20.5,> 50,Cc1ncc([N+](=O)[O-])n1CCN1CCN(c2ccccc2)CC1,> 10000
> 50,> 50,> 50,25.2,> 50,Cc1ncc([N+](=O)[O-])n1CCN1CCN(c2ccc(F)cc2)CC1,> 10000
0.142,> 50,0.203,0.0086,> 50,Cc1ncc([N+](=O)[O-])n1CCN1CCN(c2ccccc2Cl)CC1,> 10000
> 50,> 50,17.1,23.4,> 50,Cc1ncc([N+](=O)[O-])n1CCN1CCN(c2ccccc2F)CC1,> 10000
0.272,> 50,0.583,1.12,> 50,COc1ccccc1N1CCN(CCn2c([N+](=O)[O-])cnc2C)CC1,> 10000
3.29,> 50,18.1,15.3,> 50,Cc1ncc([N+](=O)[O-])n1CCN1CCN(c2cccc(C(F)(F)F)c2)CC1,> 10000
0.033,> 50,0.123,0.0067,> 50,COc1ccc(N2CCN(CCn3c([N+](=O)[O-])cnc3C)CC2)cc1,> 10000
0.011,> 50,0.003,0.0024,> 50,Cc1ncc([N+](=O)[O-])n1CCN1CCN(C(c2ccccc2)c2ccccc2)CC1,> 10000
